# Screening data (PubChem)
# Shown are actives, neighbours in structure and some others; about 2.3% of the full set was active somewhere.
# MT1-MMP act inh: blockers of MT1-MMP proenzyme processing, primary screen, HT1080 RFP-PRO-GFP cells, GFP/RFP fluorescence. GFP/RFP ratio fluorescence, overnight; percent of plate control window, DMSO zero. GFP/RFP ratio change, % at 20 µM. Matrix metalloproteinase-14 (Homo sapiens), P50281. actives 0.061% (n = 360,000);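 active means GFP/RFP ratio change of at least 30% with cell ATP level not reduced by more than half and red fluorescence within 50% of control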
#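 Test system: HT1080 cells expressing an RFP-PRO-GFP fluorescent reporter construct / Compound dosing: single-point 20 µM compound, 1% DMSO / Schedule: cells overnight before dosing, compound overnight, 37 °C, 5% CO2 / Evaluation: GFP/RFP fluorescence ratio / Control set: DMSO and RFP-L50D-GFP cell wells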
# ATG4B inh: ATG4B protease inhibitors, primary screen, biochemical, fluorescence, uHTS; ATG4B cleavage of LC3-PLA2, NBD-HPC fluorescence, 1 h; inhibition, % at 8.33 µM; actives 0.51% (n = 340,000); AID 504462, 2011; Cysteine protease ATG4B (Homo sapiens), Q9Y4P1; in the data active means inhibition above about 40%
# Target sequence (Q9Y4P1 whole entry, looked up): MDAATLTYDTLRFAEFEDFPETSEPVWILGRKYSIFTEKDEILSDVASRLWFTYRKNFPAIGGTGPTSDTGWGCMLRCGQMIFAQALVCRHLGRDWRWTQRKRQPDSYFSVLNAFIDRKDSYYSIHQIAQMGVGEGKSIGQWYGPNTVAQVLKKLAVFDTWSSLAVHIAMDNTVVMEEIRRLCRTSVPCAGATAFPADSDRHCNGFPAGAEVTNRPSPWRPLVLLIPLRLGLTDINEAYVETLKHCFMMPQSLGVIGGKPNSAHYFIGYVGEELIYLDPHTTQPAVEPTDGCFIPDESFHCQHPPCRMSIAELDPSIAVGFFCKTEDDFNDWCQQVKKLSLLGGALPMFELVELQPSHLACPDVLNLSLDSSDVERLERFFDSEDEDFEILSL
# MPTP block: mitochondrial permeability transition pore inhibitors, primary screen, biochemical, isolated mouse mitochondria, absorbance; inhibition, % at 10 µM; actives 1.4% (n = 360,000); Ca2+ swelling absorbance, 30 min;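 active means inhibition of 50% or more, scaled per plate between neutral and stimulator controls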
# SKN-1 inh: suppressors of acrylamide-induced Pgst-4::GFP reporter in worms, primary screen, SKN-1 inhibitor project, whole organism, uHTS, GFP/RFP fluorescence ratio, strain VP596. inhibition, % at 21.8 µM. AID 624304, 2012. actives 0.49% (n = 360,000). C. elegans VP596 Pgst-4::GFP/RFP ratio, 24 h;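 active means interference check ratio from 0.5 to 1.5 plus GFP to RFP signal ratio inhibition reaching or exceeding a fixed threshold, cut at about 30% in these data, passing the limit was not always enough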
# ATG4B conf: ATG4B protease inhibitors, retest, confirmation, biochemical, fluorescence, single concentration; shares compounds with ATG4B inh; ATG4B protease fluorescent substrate cleavage assay; inhibition, % at 8.33 µM; actives 92% (n = 320); AID 504757, 2011; in the data active means inhibition above about 39%
# PLA2 ctr: PLA2 enzyme inhibition, counter-screen for ATG4B inhibitor project, biochemical, single concentration, uHTS hits; purified PLA2, NBD-C6-HPC fluorescence, 45 min; shares compounds with ATG4B inh; inhibition, % at 8.33 µM; actives 66% (n = 1,600); in the data active means inhibition above about 50%
# Target sequence (P04054 whole entry, looked up): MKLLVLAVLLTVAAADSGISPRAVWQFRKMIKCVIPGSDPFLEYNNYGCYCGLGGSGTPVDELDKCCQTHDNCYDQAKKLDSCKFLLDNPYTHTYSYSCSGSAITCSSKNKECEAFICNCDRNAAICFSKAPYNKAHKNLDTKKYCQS
# Numbers stand for hits; – = inactive; · = no result given.
SMILES,MT1-MMP act inh,ATG4B inh,MPTP block,SKN-1 inh,others
CCc1nn2c(=O)c(F)c(N3CCNCC3)nc2s1,–,·,–,–,
O=c1c2ccccc2nc(/C=C/c2ccccc2)n1-c1ccccc1O,–,62,–,–,PLA2 ctr=70
COc1ccc(-c2cc(=Nc3cccc(C(=O)O)c3)c3cc(C)ccc3o2)cc1,–,61,–,–,PLA2 ctr=76
O=C(O)c1cccc2c1NC(c1cccc([N+](=O)[O-])c1)C1CC(Sc3ccccc3[N+](=O)[O-])C(Cl)C21 (stereo not given),–,88,–,–,
Cn1cc(C=C2C(=O)NC(=O)NC2=O)c2ccccc21,–,–,–,–,
CCOC(=O)[C@]12Cc3cc(Cl)ccc3[C@H]1N(C1CCCCC1)C(=O)c1ccccc12,–,·,–,–,
Cc1ccc(-c2nn(Cc3ccccc3)cc2C=O)cc1,–,48,–,–,PLA2 ctr=59
COc1ccc(C(SCC(NC(=O)OCc2ccccc2)C(=O)O)c2ccc(OC)cc2)cc1 (stereo not given),–,·,–,–,
CCCCN1C(=O)/C(=C/c2ccc(N(C)C)cc2)C(=O)N(Cc2ccco2)C1=O,–,–,–,40,
OCC[n+]1c2ccccc2nc2ccc(N3CCOCC3)cc21,–,–,–,38,
CCOC(=O)CNC(=O)N1Cc2ccccc2-n2nncc2C1,–,·,–,–,
Clc1ccccc1CN1CCN(c2ccccc2Cl)CC1,–,46,–,–,ATG4B conf=70;PLA2 ctr=–
Cc1ccc(-c2nn(Cc3ccccc3)cc2C(=O)O)cc1,–,–,–,–,
COc1ccc(C(=O)C2CCCN(CC3CCCCC3)C2)cc1OC (stereo not given),–,·,–,–,
CN(C)[C@@H]1C(=O)C(C(N)=O)=C(O)[C@@]2(O)C(=O)C3=C(O)c4c(O)ccc(Cl)c4[C@@](C)(O)C3C[C@@H]12 (stereo not given in full),–,80,–,–,ATG4B conf=47;PLA2 ctr=–
C=CCN1C(=O)C2(C(C(=O)OCC)=C(N)Oc3ccccc32)C2=C1CCCC2=O (stereo not given),–,–,–,37,
Cc1ccc(CN2C3CCCC2CC(NC(=S)NCc2ccccc2)C3)cc1 (stereo not given),–,43,–,–,ATG4B conf=67;PLA2 ctr=–
NC(Cc1ccccc1)c1nn[nH]n1 (stereo not given),–,–,–,–,
CCN(CC)C(=O)c1ccc2c(c1)C1C(Cl)C(Sc3ccccc3[N+](=O)[O-])CC1C(C(=O)O)N2 (stereo not given),–,–,–,–,
O=C(O)c1ccc2c(c1)C1C(Cl)C(Sc3ccccc3[N+](=O)[O-])CC1C(c1cccc([N+](=O)[O-])c1)N2 (stereo not given),–,48,–,–,
C=CCN1Cc2ccccc2-n2nncc2C1,–,·,–,–,
Cc1cc(OCC(=O)NC(Cc2ccc(Cl)cc2)C(=O)O)c2c3c(c(=O)oc2c1)CCCC3 (stereo not given),–,45,–,–,PLA2 ctr=72
CN1C(=O)/C(=C\c2ccc(Br)s2)C(=O)NC1=S,·,–,–,37,
CCN(CC)c1ccc(/C=C2\C(=O)NC(=O)N(Cc3ccco3)C2=O)cc1,–,–,–,48,
Cc1cccc(N2C(=O)NC(=O)/C(=C\c3ccc4c(c3)CCCN4Cc3ccccc3)C2=O)c1,–,–,–,40,
SMILES,MT1-MMP act inh,ATG4B inh,MPTP block,SKN-1 inh,others
Cc1ccc(Cn2cc(C=O)c(-c3ccc(F)cc3)n2)cc1,–,–,–,–,
CCOC(=O)[C@]12Cc3cc4ccccc4cc3[C@H]1N(Cc1ccccc1)C(=O)c1ccccc12,–,·,–,–,
CCOC(=O)C1=C(C)N(C)C2(C)CC1c1ccccc1O2 (stereo not given),–,48,–,–,PLA2 ctr=–
Cc1cc(N(CCCl)CCCl)ccc1C=Cc1ccncn1,–,–,–,42,
COc1ccccc1N1CCN(Cc2ccc(F)cc2)CC1,–,–,–,–,
C=CCn1c(C)c(C=C2C(=O)NC(=O)NC2=O)c2ccccc21,–,–,–,40,
Cc1ccc(-c2nn(Cc3ccccc3)cc2C=O)cc1C,–,61,–,–,PLA2 ctr=78
CC12CC(c3ccccc3O1)C(C(=O)OCc1ccccc1)C(=O)N2 (stereo not given),–,–,–,–,
CCCCn1c(=O)c(C=Nc2ccc(Cl)cc2)c(O)n(Cc2ccco2)c1=O,–,–,–,–,
C[C@]12CCC3C(CC[C@H]4C[C@@H](O)CC[C@]34C)C1C[C@H](Br)[C@@H]2O (stereo not given in full),–,·,–,–,
N#CC1c2ccccc2-n2nncc2CN1Cc1cc(Cl)cc(Cl)c1 (stereo not given),–,–,–,–,
COc1cc(N2CCOCC2)ccc1/C=C1\C(=O)NC(=O)N(C2CCCCC2)C1=O,–,–,–,50,
CCOC(=O)[C@]12Cc3c(cc(OC)c(OC)c3OC)[C@H]1N(C(C)C)C(=O)c1cc(OC)ccc12,–,·,–,–,
Cc1cccc(N2C(=O)NC(=O)/C(=C/c3cc4c(cc3[N+](=O)[O-])OCO4)C2=O)c1,–,–,–,–,
COC(=O)C1=C(c2ccc(F)cc2OCc2ccccc2)C[C@@H]2CC[C@H]1N2C(=O)NCc1ccc2c(c1)OCO2,–,–,–,–,
Clc1ccccc1N1CCN(Cc2ccc3c(c2)OCO3)CC1,–,–,–,–,
C=C(C)[C@@]12OC3(c4ccccc4)O[C@@H]1C1[C@@H]4O[C@]4(CO)[C@@H](O)[C@]4(O)C(=O)C(C)=C[C@H]4[C@@]1(O3)[C@H](C)[C@H]2OC(=O)/C=C/C=C/c1ccccc1 (stereo not given in full),–,–,–,70,
C=CC12CN(C)C3C4COC(CC41)C1(C(=O)Nc4ccccc41)C32 (stereo not given),–,·,–,–,
CCOc1ccc(N2C(=O)/C(=C/c3ccco3)C(=O)NC2=S)cc1,–,81,–,–,
CCOc1ccc(N2C(=O)/C(=C\c3cccs3)C(=O)NC2=S)cc1,·,–,·,·,
CSCCC(c1nnnn1-c1ccc2c(c1)OCCO2)N1CCC(n2c(=O)[nH]c3ccccc32)CC1 (stereo not given),–,·,–,–,
COc1ccc(CN2CCN(c3ccccc3F)CC2)cc1O,–,–,–,46,
